Screening results as filed in PubChem BioAssay.
An excerpt weighted towards active compounds, which were near 3.3% of everything screened.
AHR activator: AHR activators, primary screen, cell-based, luminescence, luciferase reporter, human | AID 2796, 2010 | activation, % at 5 µM | AHR-responsive luciferase reporter cells | Aryl hydrocarbon receptor (Homo sapiens), P35869 | actives 2.5% (n = 320,000); in the data active means activation above about 47%;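 further: 0% = vehicle wells and 100% = reference agonist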
Target sequence (P35869 whole entry, looked up): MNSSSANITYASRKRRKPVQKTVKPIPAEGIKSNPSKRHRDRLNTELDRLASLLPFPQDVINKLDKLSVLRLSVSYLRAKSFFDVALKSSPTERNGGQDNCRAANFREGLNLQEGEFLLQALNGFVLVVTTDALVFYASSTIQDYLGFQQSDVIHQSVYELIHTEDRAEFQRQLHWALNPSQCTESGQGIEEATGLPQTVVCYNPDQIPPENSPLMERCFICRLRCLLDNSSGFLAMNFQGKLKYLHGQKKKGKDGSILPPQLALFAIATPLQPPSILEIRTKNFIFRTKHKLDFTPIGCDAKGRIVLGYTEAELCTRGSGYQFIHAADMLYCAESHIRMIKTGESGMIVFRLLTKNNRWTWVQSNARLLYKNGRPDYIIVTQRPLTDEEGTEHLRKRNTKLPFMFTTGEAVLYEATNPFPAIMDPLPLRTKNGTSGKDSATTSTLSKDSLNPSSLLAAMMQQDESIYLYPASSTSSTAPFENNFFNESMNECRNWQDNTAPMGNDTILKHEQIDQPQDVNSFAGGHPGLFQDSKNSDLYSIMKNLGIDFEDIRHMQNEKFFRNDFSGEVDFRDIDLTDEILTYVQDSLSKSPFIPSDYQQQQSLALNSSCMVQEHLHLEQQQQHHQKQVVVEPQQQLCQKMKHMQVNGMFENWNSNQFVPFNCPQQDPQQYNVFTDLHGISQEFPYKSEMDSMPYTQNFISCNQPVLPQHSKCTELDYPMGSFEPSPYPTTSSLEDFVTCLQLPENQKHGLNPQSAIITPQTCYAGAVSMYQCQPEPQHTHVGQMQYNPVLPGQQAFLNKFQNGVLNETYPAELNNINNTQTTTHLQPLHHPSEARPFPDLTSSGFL
STAT3 act: IL-6 driven STAT3 reporter potentiators, primary screen, U3A cells, luciferase, luminescence, MLSCN library. IL-6 STAT3-luciferase reporter; 100% = signal with IL-6 EC80 alone. activation (% of control), % at 5.6 µM. actives 0.91% (n = 190,000);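 active means activation above the screen-wide mean of compound activation plus 3 SD, cut at about 130% in these data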;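 further: 0% = background luminescence of wells with medium and substrate only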
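system = STAT3-luciferase reporter U3A cells | reagent = IL-6 stimulus at 33 ng/mL final | timing = 1 h compound pre-exposure, 6 h IL-6 stimulation, 37 °C | measured by = luminescence | evaluation = % activation versus median of IL-6-stimulated wells | control set = IL-6-only wells as 100% reference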
ABCB6 inh MLPCN: ABCB6 transporter inhibitors, primary screen, K562-ABCB6 cells, flow cytometry, MLPCN library. actives 0.19% (n = 360,000). K562-ABCB6 porphyrin accumulation, 1 h; stronger effect = lower value. fluorescence ratio to DMSO, % at 10 µM;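 active means fluorescence ratio to DMSO below 75%, the collection mean minus 3 SD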;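 further: signal is porphyrin accumulated inside mitochondria; 100% equals median channel fluorescence of DMSO control wells; lower ratio means ABCB6 inhibition with less porphyrin fluorescence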
FXN GAA850 act: FXN promoter activators, primary screen, cell-based, luciferase luminescence, HEK293 lucGAA850. HEK293 lucGAA850 FXN promoter luciferase reporter, 24 h; percent of 10 µM SAHA response. activation, % at 6 µM. actives 0.56% (n = 360,000);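 active means activation above the average of all compounds screened plus 3 SD, cutoff fixed separately per campaign, cut at about 7.5% in these data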;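 further: 0% = DMSO wells and 100% = 10 µM SAHA wells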
* marks the source's active call; other numbers are inactive results.

CC1=NN(C(N)=S)C(=O)C1N=Nc1ccc(O)cc1 (stereo not given) was read as STAT3 act 106, ABCB6 inh MLPCN 103 and FXN GAA850 act 1.
Screening Cc1[nH]c2ccccc2c1C1C(c2ccccc2)=NN=C(C(C)C)N1O (stereo not given) returned AHR activator 26, STAT3 act 112, ABCB6 inh MLPCN 95 and FXN GAA850 act -1.
`c1ccc2oc(SCc3nc4ccccc4s3)nc2c1` gave AHR activator 31, STAT3 act 138*, ABCB6 inh MLPCN 109 and FXN GAA850 act 1.
For O=C(NCc1nnc(SCC(=O)N2CCCc3ccccc32)o1)c1c(F)cccc1Cl the results were AHR activator 0, STAT3 act 102, ABCB6 inh MLPCN 94 and FXN GAA850 act 0.
C/C(=N\NC(=O)c1c[nH]c2ccccc12)c1ccc2c(c1)OCO2 was read as AHR activator 93*, STAT3 act 100, ABCB6 inh MLPCN 100 and FXN GAA850 act 4.
`COc1ccc2cc(CN(Cc3ccco3)Cc3nnnn3C3CCCCC3)c(=O)[nH]c2c1` gave AHR activator -1, STAT3 act 102, ABCB6 inh MLPCN 99 and FXN GAA850 act -1.
Screening COc1cc2c(cc1OC)C(c1ccc(-c3ccc(Cl)c(Cl)c3)o1)=NCC2 returned AHR activator 63*, STAT3 act 74, ABCB6 inh MLPCN 94 and FXN GAA850 act -7.
For Cn1c(C(=O)NCC2CCCO2)cc2c(=O)n(C)c3ccccc3c21 (stereo not given) the results were AHR activator 49*, STAT3 act 95, ABCB6 inh MLPCN 99 and FXN GAA850 act -1.
For Cc1ccc(Nc2nnc(SCc3cc(=O)n4ccsc4n3)s2)c(C)c1 the results were AHR activator 48*, STAT3 act 108, ABCB6 inh MLPCN 98 and FXN GAA850 act 5.
Screening CC(=O)c1cccc(NC(=S)N2CCN(CCN3C(=O)c4cccc5cccc(c45)C3=O)CC2)c1 returned AHR activator 1, STAT3 act 80, ABCB6 inh MLPCN 98 and FXN GAA850 act 2.
`Cc1cccn2cc(COc3ccc(-c4ccccc4)cc3)nc12` gave STAT3 act 93, ABCB6 inh MLPCN 99 and FXN GAA850 act -1.
For O=C(Nc1ccc(Br)cc1F)c1sccc1-n1cccc1 the results were AHR activator 103*, STAT3 act 97, ABCB6 inh MLPCN 97 and FXN GAA850 act -1.
For COc1ccc(-c2cc(=O)c3c(O)cc(O)cc3o2)cc1 the results were AHR activator 8, ABCB6 inh MLPCN 104 and FXN GAA850 act 0.
CCOc1ccc(-n2nc3c(SCCN4CCCC4)nnc(C)c3c2C)cc1 was read as AHR activator -3, STAT3 act 101, ABCB6 inh MLPCN 99 and FXN GAA850 act 2.
COCCN(C(=O)c1ccccc1OC)c1nnc(C)s1 was read as AHR activator 9, STAT3 act 134*, ABCB6 inh MLPCN 94 and FXN GAA850 act 3.
`COc1ccc(-c2cnc3cccnn23)cn1` gave ABCB6 inh MLPCN 97 and FXN GAA850 act 2.
For S=c1[nH]nc(-c2ccc(Cl)cc2)n1/N=C/c1cccs1 the results were AHR activator 75*, ABCB6 inh MLPCN 101 and FXN GAA850 act 0.
Screening CN(C)/C=N/NC(=O)c1ccccc1 returned AHR activator 0, STAT3 act 95, ABCB6 inh MLPCN 105 and FXN GAA850 act 7.
`CNC(=S)N/N=C(\C)c1ccc2c(c1)OCCO2` gave AHR activator 48*, STAT3 act 95, ABCB6 inh MLPCN 96 and FXN GAA850 act 2.
Screening COc1ccc(NC(=O)COC(=O)CC2CCCC2)cc1Cl returned AHR activator 3, ABCB6 inh MLPCN 104 and FXN GAA850 act 1.
Nc1nc(NCc2ccccc2)nc(Nc2ccc(F)cc2)c1[N+](=O)[O-] was read as AHR activator 103*, STAT3 act 98, ABCB6 inh MLPCN 98 and FXN GAA850 act 3.
For O=C(CN1CCN(Cc2ccccc2Cl)C1=O)NCc1cccnc1 the results were AHR activator -1, ABCB6 inh MLPCN 94 and FXN GAA850 act 2.
Screening CCC1(OC(=O)CN(C)C)C(=O)OCc2c1cc1n(c2=O)Cc2cc3c(N)cccc3nc2-1 (stereo not given) returned ABCB6 inh MLPCN 101 and FXN GAA850 act -14.
Screening COc1cccc(NC(=O)Nc2cccnc2)c1 returned AHR activator 50*, STAT3 act 97, ABCB6 inh MLPCN 110 and FXN GAA850 act -1.
For Cc1ccc(-c2cc(N)n(Cc3ccc(Cl)cc3)n2)cc1 the results were AHR activator 56*, STAT3 act 67, ABCB6 inh MLPCN 102 and FXN GAA850 act 2.
CCN(CC)CCNc1cc(C)c(C#N)c2nc3ccccc3n12 was read as AHR activator 48*, ABCB6 inh MLPCN 100 and FXN GAA850 act 3.
`CCCC1C(C(=O)OCC)=C(C)NC(C)=C1C(=O)OCC` gave AHR activator 57*, STAT3 act 100, ABCB6 inh MLPCN 94 and FXN GAA850 act -2.
COc1ccc(NC(=O)c2oc3ccccc3c2C)c(OC)c1 was read as AHR activator 58*, STAT3 act 111, ABCB6 inh MLPCN 100 and FXN GAA850 act 2.
For CCN(CC)c1ccc(-c2nn3c(-c4ccccc4OC)nnc3s2)cc1 the results were AHR activator 45, STAT3 act 136*, ABCB6 inh MLPCN 99 and FXN GAA850 act 7.
Screening Cc1ccccc1-n1c(SCC(=O)Nc2ccccc2Cl)nc2n[nH]c(C)c2c1=N returned AHR activator 62*, ABCB6 inh MLPCN 102 and FXN GAA850 act 2.
`CC1CCCN(C(C(=O)Nc2ccc3c(c2)OCO3)c2ccccc2)C1` (stereo not given) gave AHR activator 47*, ABCB6 inh MLPCN 98 and FXN GAA850 act 0.
`O=c1c(-c2nc3ccccc3s2)cccn1Cc1ccc(Cl)c(Cl)c1` gave AHR activator 2, STAT3 act 100, ABCB6 inh MLPCN 89 and FXN GAA850 act 0.
Cc1nn2c(-c3ccccc3)ccnc2c1Br was read as AHR activator 74*, ABCB6 inh MLPCN 97 and FXN GAA850 act 5.
O=C(Nc1ccc(F)cc1)c1cccc(C(=O)Nc2ccc(F)cc2)c1 was read as AHR activator 51*, ABCB6 inh MLPCN 99 and FXN GAA850 act -1.
For CCOC(=O)CN(C(=O)c1ccccc1[N+](=O)[O-])C(C)(C)C the results were AHR activator -2, ABCB6 inh MLPCN 91 and FXN GAA850 act 1.
Screening O=C(Cn1cnc([N+](=O)[O-])n1)N/N=C/c1cc(Cl)ccc1O returned AHR activator 1, STAT3 act 102, ABCB6 inh MLPCN 95 and FXN GAA850 act -5.
Screening O=C(Nc1ccccc1)C1Cc2ccccc2CN1C(=O)c1ccco1 (stereo not given) returned AHR activator 18, STAT3 act 141*, ABCB6 inh MLPCN 100 and FXN GAA850 act 2.
Screening Cc1nnc(SCC(=O)Nc2cccc(Cl)c2)n1CC1CCCO1 (stereo not given) returned AHR activator 12, ABCB6 inh MLPCN 100 and FXN GAA850 act 0.
Screening COC(=O)CCC(=O)Nc1ccc(S(=O)(=O)Nc2cc(OC)nc(OC)n2)cc1 returned AHR activator 74*, ABCB6 inh MLPCN 101 and FXN GAA850 act 1.
Screening Cc1ccc(C)c(S(=O)(=O)N2CCCC2CNC(=O)C(=O)NCC2CCCO2)c1 (stereo not given) returned AHR activator -1, ABCB6 inh MLPCN 94 and FXN GAA850 act 1.
